According to ChEMBL document CHEMBL3259713, “Dissecting the structure of thiopeptides: assessment of thiazoline and tail moieties of baringolin and antibacterial activity optimization” (J Med Chem, 2014):
Values after ≈ are worked out from the molar mass of the structure shown. Square brackets hold non-standard residues; d marks the D form. Peptide text beside a SMILES is read from it. * marks the point of attachment. Dha = C=C(N)C(=O)O; X1 = O=C(c1cscn1)*

How the values were obtained:
Micrococcus luteus = experiment: Antibacterial activity against Micrococcus luteus ATCC 9341 assessed as growth inhibition after 24 hrs by CLSI M7-A9 broth microdilution method; format: functional; conditions: ATCC 9341, 24 h
Procedure, shortened: (§1)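 Isolates from frozen stocks subcultured at least twice on sheep blood agar and grown 24 h before testing. Inoculum made by direct suspension in saline to 0.5 McFarland turbidity. MIC determined by broth microdilution in Mueller-Hinton broth following CLSI M7-A9, incubated at 35 °C for 24 h.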

Staphylococcus aureus = experiment: Antibacterial activity against Staphylococcus aureus assessed as growth inhibition after 24 hrs by CLSI M7-A9 broth microdilution method; format: functional; procedure, shortened: as §1
Cutibacterium acnes = experiment: Antibacterial activity against Propionibacterium acnes assessed as growth inhibition after 24 hrs by CLSI M11-A8 broth microdilution method; format: functional
Procedure, shortened: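 This anaerobe was subcultured at least twice from frozen stock on supplemented Brucella agar and grown 48 h before testing. Inoculum was a direct saline suspension at 0.5 McFarland. MIC was by microdilution in Brucella broth with hemin (5 μg/mL), vitamin K1 and 5% lysed horse blood per CLSI M11-A8, 35 °C for 24 h under anaerobic conditions.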

Bacillus subtilis = experiment: Antibacterial activity against Bacillus subtilis ATCC 6633 assessed as growth inhibition after 24 hrs by CLSI M7-A9 broth microdilution method; format: functional; conditions: ATCC 6633, 24 h; procedure, shortened: as §1
[1] = Solubility of the compound in 0.1 M phosphate buffer after 48 hrs by spectrophotometer analysis; format: physicochemical
Procedure, shortened: (§2)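 About 1 mg of solid was combined with a known volume of solvent so that the solution was saturated. It was vortexed 1 min, shaken 48 h and centrifuged at 10000 rpm for 3 min. Dissolved compound in the supernatant was measured by absorbance at 304 nm.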

[2] = Solubility of the compound in water after 48 hrs by spectrophotometer analysis; format: physicochemical; procedure, shortened: as §2

Compound | MIC (Micrococcus luteus) [µg/mL] | MIC (Staphylococcus aureus) [µg/mL] | MIC (Cutibacterium acnes) [µg/mL] | MIC (Bacillus subtilis) [µg/mL] | solubility at 48 h [1] [µg/mL] | solubility at 48 h [2] [µg/mL]
CCOC(=O)c1csc(-c2ccc3c(n2)-c2csc(n2)-c2csc(n2)[C@@H]2CCCN2C(=O)[C@H](Cc2ccc(O)cc2)NC(=O)C2CSC(=N2)[C@H](Cc2ccccc2)NC(=O)c2csc(n2)[C@H](CC(N)=O)NC(=O)c2nc-3oc2C)n1 (stereo partly drawn) | 4 (≈ 3.42 µM) | > 8 | 4 (≈ 3.42 µM) | 8 (≈ 6.84 µM) | – | –
Cc1oc2nc1C(=O)N[C@@H](CC(N)=O)c1nc(cs1)C(=O)N[C@@H](Cc1ccccc1)c1nc(cs1)C(=O)N[C@@H](Cc1ccc(O)cc1)C(=O)N1CCC[C@H]1c1nc(cs1)-c1nc(cs1)-c1nc(-c3nc(C(=O)O)cs3)ccc1-2 | > 8 | 2 (≈ 1.76 µM) | 2 (≈ 1.76 µM) | 8 (≈ 7.02 µM) | 23 (≈ 20.2 µM) | –
Cc1oc2nc1C(=O)N[C@@H](CC(N)=O)c1nc(cs1)C(=O)N[C@@H](Cc1ccccc1)c1nc(cs1)C(=O)N[C@@H](Cc1ccc(O)cc1)C(=O)N1CCC[C@H]1c1nc(cs1)-c1nc(cs1)-c1nc(-c3nc(C(N)=O)cs3)ccc1-2 | > 8 | 1 (≈ 0.878 µM) | 8 (≈ 7.03 µM) | 8 (≈ 7.03 µM) | 7 (≈ 6.15 µM) | –
C=C(NC(=O)c1csc(-c2ccc3c(n2)-c2csc(n2)-c2csc(n2)[C@@H]2CCCN2C(=O)[C@H](Cc2ccc(O)cc2)NC(=O)c2csc(n2)[C@H](Cc2ccccc2)NC(=O)c2csc(n2)[C@H](CC(N)=O)NC(=O)c2nc-3oc2C)n1)C(=O)N[C@@H](C)C(=O)N1CCC[C@H]1C(N)=O | 2 (≈ 1.45 µM) | 0.5 (≈ 0.363 µM) | 4 (≈ 2.91 µM) | 8 (≈ 5.82 µM) | – | –
C=C(NC(=O)[C@@H]1CCCN1C(=O)[C@H](C)NC(=O)C(=C)NC(=O)c1csc(-c2ccc3c(n2)-c2csc(n2)-c2csc(n2)[C@@H]2CCCN2C(=O)[C@H](Cc2ccc(O)cc2)NC(=O)c2csc(n2)[C@H](Cc2ccccc2)NC(=O)c2csc(n2)[C@H](CC(N)=O)NC(=O)c2nc-3oc2C)n1)C(N)=O | 2 (≈ 1.38 µM) | 0.5 (≈ 0.346 µM) | 8 (≈ 5.54 µM) | 0.5 (≈ 0.346 µM) | – | –
C=C(NC(=O)C(=C)NC(=O)[C@@H]1CCCN1C(=O)[C@H](C)NC(=O)C(=C)NC(=O)c1csc(-c2ccc3c(n2)-c2csc(n2)-c2csc(n2)[C@@H]2CCCN2C(=O)[C@H](Cc2ccc(O)cc2)NC(=O)c2csc(n2)[C@H](Cc2ccccc2)NC(=O)c2csc(n2)[C@H](CC(N)=O)NC(=O)c2nc-3oc2C)n1)C(N)=O | 2 (≈ 1.32 µM) | 0.5 (≈ 0.33 µM) | 8 (≈ 5.28 µM) | 1 (≈ 0.661 µM) | – | –
C=C(NC(=O)C(=C)NC(=O)[C@@H]1CCCN1C(=O)[C@H](C)NC(=O)C(=C)NC(=O)c1cscn1)C(N)=O (X1-[Dha]AP[Dha][Dha]-NH2) | 2 (≈ 3.97 µM) | > 8 | 8 (≈ 15.9 µM) | > 8 | 6650 (≈ 13200 µM) | 4660 (≈ 9260 µM)

Further compounds by falling MIC (Micrococcus luteus), results first:

MIC (Micrococcus luteus) [µg/mL] | MIC (Staphylococcus aureus) [µg/mL] | MIC (Cutibacterium acnes) [µg/mL] | MIC (Bacillus subtilis) [µg/mL] | solubility at 48 h [1] [µg/mL] | solubility at 48 h [2] [µg/mL] | Compound
2 (≈ 1.71 µM) | > 8 | 4 (≈ 3.43 µM) | > 8 | – | – | CCOC(=O)c1csc(-c2ccc3c(n2)-c2csc(n2)-c2csc(n2)[C@@H]2CCCN2C(=O)[C@H](Cc2ccc(O)cc2)NC(=O)c2csc(n2)[C@H](Cc2ccccc2)NC(=O)c2csc(n2)[C@H](CC(N)=O)NC(=O)c2nc-3oc2C)n1
1 (≈ 0.691 µM) | 0.5 (≈ 0.346 µM) | 0.5 (≈ 0.346 µM) | 0.5 (≈ 0.346 µM) | – | – | C=C(NC(=O)[C@@H]1CCCN1C(=O)[C@H](C)NC(=O)C(=C)NC(=O)c1csc(-c2ccc3c(n2)-c2csc(n2)-c2csc(n2)[C@@H]2CCCN2C(=O)[C@H](Cc2ccc(O)cc2)NC(=O)C2CSC(=N2)[C@H](Cc2ccccc2)NC(=O)c2csc(n2)[C@H](CC(N)=O)NC(=O)c2nc-3oc2C)n1)C(N)=O (stereo partly drawn)
0.5 (≈ 0.33 µM) | 0.25 (≈ 0.165 µM) | 0.125 (≈ 0.0825 µM) | 0.25 (≈ 0.165 µM) | – | – | C=C(NC(=O)C(=C)NC(=O)[C@@H]1CCCN1C(=O)[C@H](C)NC(=O)C(=C)NC(=O)c1csc(-c2ccc3c(n2)-c2csc(n2)-c2csc(n2)[C@@H]2CCCN2C(=O)[C@H](Cc2ccc(O)cc2)NC(=O)[C@H]2CSC(=N2)[C@H](Cc2ccccc2)NC(=O)c2csc(n2)[C@H](CC(N)=O)NC(=O)c2nc-3oc2C)n1)C(N)=O
0.5 (≈ 0.395 µM) | 0.03 (≈ 0.0237 µM) | 0.06 (≈ 0.0474 µM) | 0.03 (≈ 0.0237 µM) | 18 (≈ 14.2 µM) | – | Cc1oc2nc1C(=O)N[C@@H](CC(N)=O)c1nc(cs1)C(=O)N[C@@H](Cc1ccccc1)c1nc(cs1)C(=O)N[C@@H](Cc1ccc(O)cc1)C(=O)N1CCC[C@H]1c1nc(cs1)-c1nc(cs1)-c1nc(-c3nc(C(=O)N[C@H]4CC[C@H](C(=O)O)CC4)cs3)ccc1-2
0.5 (≈ 0.363 µM) | 0.25 (≈ 0.181 µM) | 0.125 (≈ 0.0907 µM) | 0.25 (≈ 0.181 µM) | – | – | C=C(NC(=O)c1csc(-c2ccc3c(n2)-c2csc(n2)-c2csc(n2)[C@@H]2CCCN2C(=O)[C@H](Cc2ccc(O)cc2)NC(=O)C2CSC(=N2)[C@H](Cc2ccccc2)NC(=O)c2csc(n2)[C@H](CC(N)=O)NC(=O)c2nc-3oc2C)n1)C(=O)N[C@@H](C)C(=O)N1CCC[C@H]1C(N)=O (stereo partly drawn)
